Published values of several laboratories.
Target: Tyrosine-protein kinase TXK (TXK, Homo sapiens, UniProt P42681)
One construct used (P42681 1-527): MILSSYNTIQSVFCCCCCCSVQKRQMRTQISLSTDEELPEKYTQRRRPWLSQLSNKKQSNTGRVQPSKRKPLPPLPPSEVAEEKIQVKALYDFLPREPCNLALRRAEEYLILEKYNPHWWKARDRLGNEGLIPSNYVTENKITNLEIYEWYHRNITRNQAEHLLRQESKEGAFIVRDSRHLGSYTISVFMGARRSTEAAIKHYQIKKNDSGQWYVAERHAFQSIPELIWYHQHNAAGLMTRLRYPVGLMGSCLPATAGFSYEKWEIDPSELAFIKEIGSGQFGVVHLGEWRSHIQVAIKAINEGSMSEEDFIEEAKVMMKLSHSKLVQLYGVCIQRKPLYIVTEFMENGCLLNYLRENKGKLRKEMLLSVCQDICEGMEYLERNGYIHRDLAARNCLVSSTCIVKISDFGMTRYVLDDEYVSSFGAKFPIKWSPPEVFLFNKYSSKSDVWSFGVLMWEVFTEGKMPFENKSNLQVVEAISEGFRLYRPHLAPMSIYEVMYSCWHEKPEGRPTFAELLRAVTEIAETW

CCOc1cc(-c2nncn2C)ccc1Nc1ncc2cc(C)nc(NCC(C)(C)C)c2n1 — inhibition (enzyme activity, inhibitor, FRET; 1 µM): < 15%
Cn1nc(C(=O)NCc2ccc(C(=O)O)cc2)cc1-c1ccc2[nH]ccc2c1 — remaining binding (binding, competition with immobilised ligand; 0.1 µM): 90%
CC(C)(O)[C@H]1CC[C@H](Nc2ccc3ncc(-c4cccc(C(F)(F)F)c4)n3n2)CC1 — remaining activity (enzyme activity, inhibitor; 1 µM): 62.6%
O=C1NC(=O)c2cc(Nc3ccc(F)cc3)c(Nc3ccc(F)cc3)cc21 — remaining signal (cell-free assay; 0.5 µM): 84.1%
Cc1ccc(C(=O)Nc2ccc(CN3CCN(C)CC3)c(C(F)(F)F)c2)cc1C#Cc1cnc2cccnn12 — remaining activity (enzyme activity, inhibitor; 23.5 nM): 25%
COc1cc(-c2cn(C3CCc4ccccc4N(CC(F)(F)F)C3=O)nn2)ccc1-n1ccc(C)n1 (stereo not shown) — remaining binding (binding, competition with immobilised ligand; 1 µM): 84%
O=C(Nc1cnn(-c2csc(C(=O)NC3COC3)c2)c1)Nc1c(F)cccc1Cl — remaining activity (enzyme activity, inhibitor; 5 µM): 90.8%
NS(=O)(=O)c1cc(NC(=O)Cc2ccccc2)ccc1Oc1cccc(Cl)c1 — remaining binding (binding, competition with immobilised ligand; 1 µM): 92%
CC(C)(C)c1nc(-c2cccc(NS(=O)(=O)c3c(F)cccc3F)c2F)c(-c2ccnc(N)n2)s1 — remaining activity (enzyme activity, inhibitor, radiometric; 1 µM): 88%
CCOC(=O)c1cc2cc(-c3cc(C(=O)NCc4ccc(C(=O)O)cc4)nn3C)ccc2[nH]1 — remaining binding (binding, competition with immobilised ligand; 0.1 µM): 90%
N#CCCc1ccc2c(c1)-c1[nH]c3ccc([N+](=O)[O-])cc3c1CC(=O)N2 — remaining signal (cell-free assay; 0.5 µM): 67.6%
CN(C(=O)c1ccccc1)c1cc(N(C)c2ccc3c(c2)CCc2ccc(C(=O)NCCN4CCOCC4)cc2C3=O)ccc1F — remaining binding (binding, competition with immobilised ligand; 1 µM): 79%
COc1cc2ncnc(Nc3ccc(Oc4ccccc4)cc3C)c2cc1OC — inhibition (enzyme activity, inhibitor; 1 µM): 16%
Cc1cc(NC(=O)c2cccc3cc(-c4cccc5[nH]nc(N)c45)ccc23)ccc1F — activity vs control (enzyme activity, inhibitor; 0.1 µM): 123%
CCN(CC)c1ccc(C2=NNC(=O)CC2C)cc1[N+](=O)[O-] (stereo not shown) — remaining activity (enzyme activity, inhibitor; 10 µM): 84%
O=C1Nc2ccc(Cl)cc2C1=Cc1cc(Cl)c(O)c(Cl)c1 — remaining signal (cell-free assay; 0.5 µM): 86.6%
O=C(N[C@H]1CCCCC/C=C\C2C[C@@]2(C(=O)O)NC(=O)[C@@H]2C[C@@H](Oc3ccncc3)CN2C1=O)OC1CCCC1 (stereo partly shown) — remaining binding (binding, competition with immobilised ligand; 1 µM): 87%
CC/C(=N\NC(=O)NCc1cccc(O)c1)c1ccc(O)c(C)c1O — inhibition (enzyme activity, inhibitor; 0.1 µM): -0.3%
CCCS(=O)(=O)Nc1ccc(F)c(C(=O)c2c[nH]c3ncc(-c4ccc(Cl)cc4)cc23)c1F — inhibition (enzyme activity, inhibitor; 1 µM): < 10%
